Source: publication PMC5955861 (Oncogene, 2018)
Like-named read-outs stand apart in the source and are kept apart here.

Tests used:
[1] = test system: Toledo; experiment: alamarBlue cell proliferation assay; type: cell-based; conditions: Homo sapiens
In short: (§1)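 Cell lines from ATCC or DSMZ were cultured per supplier's instructions and STR-authenticated. MV-4-11B is a clone of MV-4-11 carrying heterozygous TP53 c.742C>T (p.R248W). Cells were exposed to test compound in 96-well format, and viability was read after incubation with alamarBlue.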

[2] = test system: MHH-PREB-1; experiment: alamarBlue cell proliferation assay; type: cell-based; conditions: Homo sapiens
In short: (§2)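 Leukemia, lymphoma and myeloma lines (from ATCC or DSMZ, grown per supplier instructions, STR-authenticated; GFP-labelled sublines where stated) were incubated with test compound in 96-well flat-bottom plates. Viability was read by alamarBlue conversion, and EC50 was taken from the concentration-response.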

[3] = test system: L-363; experiment: alamarBlue cell proliferation assay; type: cell-based; conditions: Homo sapiens
In short: as §2

[4] = test system: OPM-2 GFP; experiment: alamarBlue cell proliferation assay; type: cell-based; conditions: Homo sapiens
In short: as §2

[5] = test system: Pfeiffer; experiment: alamarBlue cell proliferation assay; type: cell-based; conditions: Homo sapiens
In short: as §2

[6] = test system: OPM-2; experiment: alamarBlue cell proliferation assay; type: cell-based; conditions: Homo sapiens
In short: as §2

[7] = test system: NCI-H929; experiment: alamarBlue cell proliferation assay; type: cell-based; conditions: Homo sapiens
In short: as §2

[8] = test system: U266 B1; experiment: alamarBlue cell proliferation assay; type: cell-based; conditions: Homo sapiens, U-266
In short: as §1

[9] = test system: p-Ser2 POL-II in MV-4-11B cells; experiment: p-Ser2 POL-II custom MSD assay; type: cell-based; conditions: 35 nM BI 894999, 2 h
In short: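 MV-4-11B cells were treated for 2 h with single agents or their combination. Phospho-Ser2 RNA Pol II was quantified with a custom Meso Scale Discovery multi-array assay.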

[10] = test system: CCRF-CEM; experiment: alamarBlue cell proliferation assay; type: cell-based; conditions: Homo sapiens
In short: as §2

[11] = test system: Kasumi-3; experiment: alamarBlue cell proliferation assay; type: cell-based
In short: as §2

[12] = test system: AMO-1; experiment: alamarBlue cell proliferation assay; type: cell-based; conditions: Homo sapiens, AMO1
In short: as §2

[13] = test system: MOLM-13 GFP; experiment: alamarBlue cell proliferation assay; type: cell-based; conditions: Homo sapiens
In short: as §2

[14] = test system: NOMO-1; experiment: alamarBlue cell proliferation assay; type: cell-based; conditions: Homo sapiens
In short: as §2

[15] = test system: THP-1 AML cells; experiment: disseminated AML xenograft efficacy study; type: in vivo, CIEA-NOG mice; conditions: BI 894999 daily, 4 mg/kg p.o.
[16] = test system: K562; experiment: alamarBlue cell proliferation assay; type: cell-based; conditions: Homo sapiens
In short: as §2

[17] = test system: MOLM-1; experiment: alamarBlue cell proliferation assay; type: cell-based
In short: as §2

[18] = test system: HL-60; experiment: alamarBlue cell proliferation assay; type: cell-based; conditions: Homo sapiens
In short: as §2

[19] = test system: HuT78; experiment: alamarBlue cell proliferation assay; type: cell-based; conditions: Homo sapiens
In short: as §2

[20] = test system: SU-DHL2; experiment: alamarBlue cell proliferation assay; type: cell-based; conditions: Homo sapiens, SU-DHL-2
In short: as §2

[21] = molecular target: BRD2/3/4 and BRDT; experiment: BROMOscan ligand-binding site-directed competition assay
[22] = test system: Kasumi-1; experiment: alamarBlue cell proliferation assay; type: cell-based; conditions: Homo sapiens
In short: as §2

[23] = test system: SU-DHL4; experiment: alamarBlue cell proliferation assay; type: cell-based; conditions: Homo sapiens, SU-DHL-4
In short: as §2

[24] = test system: THP-1; experiment: alamarBlue cell proliferation assay; type: cell-based; conditions: Homo sapiens
In short: as §1

[25] = test system: DB; experiment: alamarBlue cell proliferation assay; type: cell-based; conditions: Homo sapiens
In short: as §2

[26] = test system: RPMI 8226; experiment: alamarBlue cell proliferation assay; type: cell-based; conditions: Homo sapiens
In short: as §2

[27] = test system: DERL-2; experiment: alamarBlue cell proliferation assay; type: cell-based; conditions: T-cell
In short: as §2

[28] = test system: HT; experiment: alamarBlue cell proliferation assay; type: cell-based; conditions: Homo sapiens
In short: as §2

[29] = test system: SR-786; experiment: alamarBlue cell proliferation assay; type: cell-based
In short: as §2

[30] = test system: MM.1R; experiment: alamarBlue cell proliferation assay; type: cell-based
In short: as §2

[31] = test system: MOLP-8 GFP; experiment: alamarBlue cell proliferation assay; type: cell-based; conditions: Homo sapiens
In short: as §2

[32] = test system: OCI-Ly18; experiment: alamarBlue cell proliferation assay; type: cell-based; conditions: Homo sapiens
In short: as §2

[33] = test system: RI-1; experiment: alamarBlue cell proliferation assay; type: cell-based
In short: as §2

[34] = test system: hematological cell lines; experiment: alamarBlue cell proliferation assay, panel of hematological cell lines; type: cell-based
In short: as §1

[35] = test system: U-2932; experiment: alamarBlue cell proliferation assay; type: cell-based; conditions: Homo sapiens, U2932
In short: as §1

[36] = test system: RL; experiment: alamarBlue cell proliferation assay; type: cell-based; conditions: Homo sapiens
In short: as §2

[37] = test system: MV-4-11B cells; experiment: FACS cell cycle profile; type: cell-based; conditions: 72 h, 30 nM and 100 nM
[38] = test system: KG-1; experiment: alamarBlue cell proliferation assay; type: cell-based; conditions: Homo sapiens
In short: as §2

[39] = test system: DOHH-2; experiment: alamarBlue cell proliferation assay; type: cell-based; conditions: Homo sapiens
In short: as §2

[40] = test system: MM primary patient samples; experiment: proliferation of ex vivo-treated primary patient samples; type: cell-based; conditions: Homo sapiens
[41] = test system: MV-4-11B cells; experiment: IncuCyte live-cell proliferation and caspase-3/7 apoptosis assay; type: cell-based
[42] = test system: Hexim1 mRNA; experiment: Hexim1 mRNA in blood of xenograft bearing mice; type: in vivo; conditions: 24 h after dosing; MV-4-11B xenograft bearing mice
In short: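 Mice bearing subcutaneous MV-4-11B xenografts were dosed daily with vehicle or test compound at 2, 4 or 12 mg/kg, and blood was collected on the indicated treatment days. Total RNA was isolated with TRI reagent, and 500 ng was reverse-transcribed. Hexim1 transcript was quantified by SYBR Green qRT-PCR.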

## CNc1nc(-c2nc3ccc(N4CCN(C)CC4)cc3n2Cc2ccccc2)cn2c(C)nnc12 [BI 894999]
[1]
  EC50: 6 ± 1.1 nM
[2]
  EC50: 24.4 ± 1.2 nM
[3]
  EC50: 13.7 ± 6.2 nM
[4]
  EC50: 12 nM
[5]
  EC50: 10.7 ± 2.7 nM
[6]
  EC50: 8.9 ± 4.7 nM
[7]
  EC50: 3.6 ± 2 nM
[8]
  EC50: 14.3 ± 7.4 nM
[9]
  p-Ser2 POL-II levels: ~ 86 % of control
[10]
  EC50: 175 ± 58 nM
[11]
  EC50: 3.4 ± 1.5 nM
[12]
  EC50: 28 ± 15 nM
[13]
  EC50: 14.3 nM
[14]
  EC50: 5.7 ± 4.1 nM
[15]
  survival prolongation: 22 days
[16]
  EC50: > 10 µM
[17]
  EC50: 53.4 ± 34.8 nM
[18]
  EC50: 2.7 ± 0.1 nM
[19]
  EC50: 7.1 ± 3.7 nM
[20]
  EC50: 10.7 ± 3.2 nM
[21]; BRD2/3/4 and BRDT, 24 bromodomains tested
  Kd: 0.49 to 1.6 nM
[21]; other bromodomains of the panel (n = 24) vs. BRD4-BD1
  selectivity vs. BRD4-BD1: ≥ 200 fold
[22]
  EC50: 2.8 ± 0.4 nM
[23]
  EC50: 13.3 ± 4.5 nM
[24]
  EC50: 6.3 ± 2.9 nM
[25]
  EC50: 11.6 ± 7.6 nM
[26]
  EC50: 25 ± 9 nM
[27]
  EC50: 10.6 ± 9.5 nM
[28]
  EC50: 11.6 ± 8.1 nM
[29]
  EC50: 77.3 ± 17.3 nM
[30]
  EC50: 2.5 ± 2.1 nM
[31]
  EC50: 21.5 ± 10.8 nM
[32]
  EC50: 5.6 ± 0.9 nM
[33]
  EC50: 6.2 ± 1.9 nM
[34]
  EC50: < 10 nM
[34]; Homo sapiens, K562
  EC50: < 100 nM
[34]; on cell lines
  increased potency compared to OTX-015: 10–20 fold
[35]
  EC50: 4.3 ± 2.1 nM
[36]
  EC50: 18.2 ± 10 nM
[37]
  cell cycle effect: G1 arrest
[38]
  EC50: 6.2 ± 2.2 nM
[39]
  EC50: 6.2 ± 0.8 nM
[40]; read-out: BI 894999 EC50, MM Patient 1
  EC50: 52 nM
[40]; read-out: BI 894999 EC50, MM Patient 2
  EC50: 15 nM
[40]; read-out: BI 894999 EC50, MM Patient 3
  EC50: 7 nM
[40]; read-out: BI 894999 EC50, MM Patient 4
  EC50: > 2000 nM
[40]; read-out: BI 894999 EC50, MM Patient 5
  EC50: 500 nM
[40]; read-out: BI 894999 EC50, MM Patient 6
  EC50: 421 nM
[40]; read-out: BI 894999 EC50, MM Patient 7
  EC50: 54 nM
[40]; read-out: BI 894999 EC50, MM Patient 8
  EC50: 3 nM
[40]; read-out: BI 894999 EC50, MM Patient 9
  EC50: 21 nM
[40]; read-out: BI 894999 EC50, MM Patient 10
  EC50: 1 nM
[40]; read-out: BI 894999 EC50, MM Patient 11
  EC50: 57 nM
[40]; read-out: BI 894999 EC50, MM Patient 12
  EC50: 1360 nM
[40]; read-out: BI 894999 EC50, MM Patient 13
  EC50: 2 nM
[40]; read-out: BI 894999 EC50, MM Patient 14
  EC50: 275 nM
[40]; read-out: BI 894999 EC50, MM Patient 15
  EC50: 352 nM
[41]; 10 nM
  effect on proliferation (IncuCyte): Significant inhibition of proliferation
[41]; dose-range 0.05 to 100 nM
  time of peak of apoptosis (Caspase-3/7) after start of treatment: around 40 h
[42]
  Hexim1 levels in blood: back to baseline
